Measured values reported in ChEMBL document CHEMBL3862029, “Discovery of 8-Membered Ring Sulfonamides as Inhibitors of Oncogenic Mutant Isocitrate Dehydrogenase 1” (ACS Med Chem Lett, 2016).
Calls of active or inactive are those of the source. No cut-off for these calls is given here.

target: T1, Isocitrate dehydrogenase [NADP] cytoplasmic (Homo sapiens, UniProt O75874, R132H); assay: Inhibition of human C-terminal His8-tagged IDH1-R132H mutant expressed in Escherichia coli Rosetta assessed as inhibition of ketoreductase activity by measuring NADPH consumption preincubated for 60 mins followed by addition of alpha-KG as substrate measured after 50 mins in presence of NADPH and Mg2+ by resazurin based diaphorase-coupled fluorescence assay
Method in brief: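 IDH1-R132H–Mg2+ ketoreductase assay reading NADPH consumption through a diaphorase-coupled fluorescence reaction. Buffer contained 0.01% Tween 20 against aggregation. Primary screen at 15 μM in duplicate, with positives set at ≥60% inhibition in both replicates. Retests were in 8-point dose.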
Target sequence in this assay (O75874 2-414 R132H limits assumed): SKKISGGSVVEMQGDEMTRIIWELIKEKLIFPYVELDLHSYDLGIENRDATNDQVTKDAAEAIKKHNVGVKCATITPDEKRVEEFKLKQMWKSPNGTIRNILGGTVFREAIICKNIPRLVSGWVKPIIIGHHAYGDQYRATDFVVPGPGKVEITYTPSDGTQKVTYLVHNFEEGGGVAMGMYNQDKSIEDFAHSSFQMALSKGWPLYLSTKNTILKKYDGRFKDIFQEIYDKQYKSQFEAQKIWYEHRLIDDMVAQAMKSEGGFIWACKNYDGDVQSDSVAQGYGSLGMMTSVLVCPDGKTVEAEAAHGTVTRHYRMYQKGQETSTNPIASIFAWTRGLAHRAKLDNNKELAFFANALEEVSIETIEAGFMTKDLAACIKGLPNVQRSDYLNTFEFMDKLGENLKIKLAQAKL

IC50	Compound
3.9 µM	C[C@@H]1CN([C@@H](C)CO)S(=O)(=O)c2ccc(C#Cc3cccc(F)c3)cc2O[C@@H]1CN(C)C(=O)NC1CCCCC1
7.7 µM	C#Cc1ccc2c(c1)O[C@@H](CN(C)C(=O)NC1CCCCC1)[C@H](C)CN([C@@H](C)CO)S2(=O)=O
1 µM	C[C@@H]1CN([C@@H](C)CO)S(=O)(=O)c2ccc(C#Cc3cccc(F)c3)cc2O[C@H]1CN(C)C(=O)NC1CC1
0.44 µM	C[C@@H]1CN([C@@H](C)CO)S(=O)(=O)c2ccc(C#Cc3cccc(F)c3)cc2O[C@H]1CN(C)C(=O)C1CCCCC1
1.4 µM	CCNC(=O)N(C)C[C@@H]1Oc2cc(C#Cc3cccc(F)c3)ccc2S(=O)(=O)N([C@@H](C)CO)C[C@H]1C
0.056 µM	C[C@@H]1CN([C@@H](C)CO)S(=O)(=O)c2ccc(C#Cc3ccc(Cl)cc3)cc2O[C@H]1CN(C)C(=O)NC1CCCCC1
0.028 µM	C[C@@H]1CN([C@@H](C)CO)S(=O)(=O)c2ccc(C#Cc3ccc(F)c(F)c3)cc2O[C@H]1CN(C)C(=O)NC1CCCCC1
0.16 µM	C[C@@H]1CN([C@@H](C)CO)S(=O)(=O)c2ccc(C#Cc3cccnc3)cc2O[C@H]1CN(C)C(=S)NC1CCCCC1
0.26 µM	C[C@@H]1CN([C@@H](C)CO)S(=O)(=O)c2ccc(C#Cc3ccc(F)cn3)cc2O[C@H]1CN(C)C(=O)NC1CCCCC1
0.16 µM	C[C@@H]1CN([C@@H](C)CO)S(=O)(=O)c2ccc(C#Cc3cccc(F)c3)cc2O[C@H]1CN(C)C(=O)NCC1CCCCC1
0.091 µM	C[C@@H]1CN([C@@H](C)CO)S(=O)(=O)c2ccc(C#Cc3ccccc3F)cc2O[C@H]1CN(C)C(=O)NC1CCCCC1
7.4 µM	C[C@@H]1CN([C@@H](C)CO)S(=O)(=O)c2ccc(C#Cc3cccc(F)c3)cc2O[C@H]1CN(C)CCC1CCNCC1
> 20 µM	C[C@H](CO)N1C[C@H](C)[C@H](CN(C)C(=O)NC2CCCCC2)Oc2cc(C#Cc3cccc(F)c3)ccc2S1(=O)=O
0.14 µM	C[C@@H]1CN([C@@H](C)CO)S(=O)(=O)c2ccc(C#C[Si](C)(C)C)cc2O[C@H]1CN(C)C(=O)NC1CCCCC1
0.091 µM	COc1ccc(C#Cc2ccc3c(c2)O[C@@H](CN(C)C(=O)NC2CCCCC2)[C@H](C)CN([C@@H](C)CO)S3(=O)=O)cc1
0.6 µM	C[C@@H]1CN([C@H](C)CO)S(=O)(=O)c2ccc(C#Cc3cccc(F)c3)cc2O[C@H]1CN(C)C(=O)NC1CCCCC1
0.14 µM	C[C@@H]1CN([C@@H](C)CO)S(=O)(=O)c2ccc(C#Cc3cccnc3)cc2O[C@H]1CN(C)C(=O)NC1CCCCC1
6.3 µM	C[C@H]1CN([C@@H](C)CO)S(=O)(=O)c2ccc(C#Cc3cccc(F)c3)cc2O[C@H]1CN(C)C(=O)NC1CCCCC1
5.7 µM	C[C@@H]1CN([C@@H](C)CO)S(=O)(=O)c2ccc(C#Cc3cccc(F)c3)cc2O[C@H]1CN(C)C(=O)N(C)C1CCCCC1
1.6 µM	C[C@@H]1CN([C@@H](C)CO)S(=O)(=O)c2ccc(C#Cc3cccc(F)c3)cc2O[C@H]1CN(C)C(=O)OC(C)(C)C
11 µM	Cc1noc(C)c1NC(=O)N(C)C[C@@H]1Oc2cc(C#Cc3cccc(F)c3)ccc2S(=O)(=O)N([C@@H](C)CO)C[C@H]1C

IC50	Compound
0.06 µM	C[C@@H]1CN([C@@H](C)CO)S(=O)(=O)c2ccc(C#Cc3cccc(Cl)c3)cc2O[C@H]1CN(C)C(=O)NC1CCCCC1
0.19 µM	C[C@@H]1CN([C@@H](C)CO)S(=O)(=O)c2ccc(/C=C/c3ccccc3)cc2O[C@H]1CN(C)C(=O)NC1CCCCC1
0.032 µM	C[C@@H]1CN([C@@H](C)CN(C)C)S(=O)(=O)c2ccc(C#Cc3ccc(F)cc3)cc2O[C@H]1CN(C)C(=O)NC1CCCCC1
0.09 µM	C[C@@H]1CN([C@@H](C)CO)S(=O)(=O)c2ccc(C#CC3CCCCC3)cc2O[C@H]1CN(C)C(=O)NC1CCCCC1
1.6 µM	C[C@@H]1CN([C@@H](C)CO)S(=O)(=O)c2ccc(C#Cc3cncn3C)cc2O[C@H]1CN(C)C(=O)NC1CCCCC1
0.36 µM	C[C@@H]1CN([C@@H](C)CO)S(=O)(=O)c2ccc(C#Cc3cccc(F)c3)cc2O[C@H]1CN(C)C(=O)CC1CCCCC1
> 20 µM	C[C@@H]1CN([C@@H](C)CO)S(=O)(=O)c2ccc(C#CBr)cc2O[C@H]1CN(C)C(=O)NC1CCCCC1
0.096 µM	COc1ccc(OC[C@H](C)N2C[C@@H](C)[C@H](CN(C)C(=O)NC3CCCCC3)Oc3cc(C#Cc4cccnc4)ccc3S2(=O)=O)cc1
0.32 µM	C[C@@H]1CN([C@@H](C)CO)S(=O)(=O)c2ccc(C#Cc3cncnc3)cc2O[C@H]1CN(C)C(=O)NC1CCCCC1
3.1 µM	C[C@@H]1CN([C@@H](C)CO)S(=O)(=O)c2ccc(C#Cc3cccc(F)c3)cc2O[C@H]1CN(C)C(=O)Nc1ccccc1
6.4 µM	C[C@@H]1CN([C@@H](C)CO)S(=O)(=O)c2ccc(-c3cccnc3)cc2O[C@H]1CN(C)C(=O)NC1CCCCC1
5.3 µM	C[C@@H]1CN([C@H](C)CO)S(=O)(=O)c2ccc(C#Cc3cccc(F)c3)cc2O[C@@H]1CN(C)C(=O)NC1CCCCC1
0.037 µM	C[C@@H]1CN([C@@H](C)CO)S(=O)(=O)c2ccc(C#Cc3ccc(F)cc3)cc2O[C@H]1CN(C)C(=O)NC1CCCCC1
9.1 µM	C[C@@H]1CN([C@@H](C)CO)S(=O)(=O)c2ccc(C#Cc3cccnc3)cc2O[C@H]1CCC(=O)NC1CCCCC1
0.075 µM	C[C@@H]1CN([C@@H](C)CO)S(=O)(=O)c2ccc(C#Cc3ccccc3)cc2O[C@H]1CN(C)C(=O)NC1CCCCC1
0.55 µM	CCCNC(=O)N(C)C[C@@H]1Oc2cc(C#Cc3cccc(F)c3)ccc2S(=O)(=O)N([C@@H](C)CO)C[C@H]1C
19 µM	C[C@@H]1CN([C@@H](C)CO)S(=O)(=O)c2ccc(C#Cc3cccc(F)c3)cc2O[C@H]1CN(C)C(=O)c1ccno1
1 µM	C[C@H]1CN([C@@H](C)CO)S(=O)(=O)c2ccc(C#Cc3cccc(F)c3)cc2O[C@@H]1CN(C)C(=O)NC1CCCCC1
0.08 µM	C[C@@H]1CN([C@@H](C)CO)S(=O)(=O)c2ccc(C#Cc3cccc(F)c3)cc2O[C@H]1CN(C)C(=O)NC1CCCC1
7.9 µM	C[C@@H]1CN([C@@H](C)CO)S(=O)(=O)c2ccc(C#Cc3cccc(F)c3)cc2O[C@H]1CN(C)C(=O)C1CCOCC1
1.7 µM	C[C@H](CO)N1C[C@H](C)[C@@H](CN(C)C(=O)NC2CCCCC2)Oc2cc(C#Cc3cccc(F)c3)ccc2S1(=O)=O

target: T1, Isocitrate dehydrogenase [NADP] cytoplasmic; assay: (§1) Inhibition of IDH1-R132H mutant (unknown origin) expressed in human HA1EM cells assessed as suppression of R-2HG secretion measured after 72 hrs by LC-MS/MS analysis; type: cell-based
Method in brief: (§2)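 HA1E-M cells (HEK-293 derivative) engineered to overexpress IDH1-R132H and release R-2HG into growth media. Compound treatment for 72 h, then R-2HG in conditioned media measured by LC-MS. Values normalized to DMSO-treated controls; EC50 from three independent experiments, each run in triplicate.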
Target sequence in this assay (O75874 whole entry R132H): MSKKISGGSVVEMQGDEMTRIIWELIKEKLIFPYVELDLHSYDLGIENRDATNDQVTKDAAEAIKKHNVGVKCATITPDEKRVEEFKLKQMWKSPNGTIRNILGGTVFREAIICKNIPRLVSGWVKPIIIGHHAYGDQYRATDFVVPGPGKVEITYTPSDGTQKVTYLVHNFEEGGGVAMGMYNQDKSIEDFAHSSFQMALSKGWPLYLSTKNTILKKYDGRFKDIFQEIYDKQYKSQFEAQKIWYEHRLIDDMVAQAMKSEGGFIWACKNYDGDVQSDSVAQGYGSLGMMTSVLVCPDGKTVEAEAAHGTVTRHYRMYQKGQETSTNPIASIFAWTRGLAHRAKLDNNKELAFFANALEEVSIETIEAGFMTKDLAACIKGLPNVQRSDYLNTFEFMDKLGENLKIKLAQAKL

EC50	Compound
0.06 µM	Cc1ccccc1C(C(=O)NC1CCCCC1)N(C(=O)Cn1ccnc1C)c1cccc(F)c1 (stereo not given)

test system: Isocitrate dehydrogenase [NADP] cytoplasmic (Homo sapiens), O75874 [R132H]; assay: as §1; type: cell-based; method in brief: as §2
Sequence (O75874 whole entry R132H): as above

inhibition	Compound
Dose-dependent effect	Cc1ccccc1C(C(=O)NC1CCCCC1)N(C(=O)Cn1ccnc1C)c1cccc(F)c1 (stereo not given)

test system: Isocitrate dehydrogenase [NADP] cytoplasmic (Homo sapiens), O75874 [R132H]; assay: Inhibition of human C-terminal His8-tagged IDH1-R132H mutant expressed in Escherichia coli Rosetta assessed as inhibition of ketoreductase activity by measuring NADPH consumption preincubated for 10 mins followed by addition of NADPH and alpha-KG as substrate by fluorescence method
Method in brief: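 Purified IDH1-R132H incubated with α-KG and NADPH; direct kinetic read of falling NADPH fluorescence, run in dose. Enzyme concentration kept below that of the screening assays so inhibitor stays far above enzyme. IC50 values are geometric means of at least three independent experiments.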

inhibition	Compound
Active	Cc1ccccc1C(C(=O)NC1CCCCC1)N(C(=O)Cn1ccnc1C)c1cccc(F)c1 (stereo not given)
